The record followed here is ChEMBL document CHEMBL4402600, “Discovery of a Dual Tubulin Polymerization and Cell Division Cycle 20 Homologue Inhibitor via Structural Modification on Apcin” (J Med Chem, 2020).

One assay deals with A549. In words: Cytotoxicity in human A549 cells assessed as reduction in cell viability incubated for 48 hrs by MTT assay. Format: functional, cell-based. The conditions noted are these: A549, 48 h. The procedure, abridged:
(§1)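 Cells grown at 37°C, 5% CO₂ (HepG2, OVCAR-3, Caov-3 in DMEM + 10% FBS; A549, HeLa, A375, MCF-7 in RPMI 1640 + 10% FBS). Seeded at 4-5×10³/well in triplicate, adhered overnight, exposed to 0.03–300 μM (DMSO <0.1%) for 48 h. MTT added for 4 h, formazan dissolved in DMSO, absorbance read. IC50 from dose–response curves, mean ± SD of at least three independent experiments.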
For orientation: Formazan colour is commonly taken as a measure of viable cells.

For assay [1], the system named is HepG2. Briefly: Induction of apoptosis in human HepG2 cells assessed as necrotic cells level at 100 uM incubated for 24 hrs by Annexin V-FITC/PI staining based flow cytometry (reference value: 1.48%). Format: functional. (In general: A flow cytometer gives signals particle by particle.)
The subject of assay [2] is HepG2. Briefly: Induction of apoptosis in human HepG2 cells assessed as viable cells level at 300 uM incubated for 24 hrs by Annexin V-FITC/PI staining based flow cytometry (reference value: 89.38%). The assay is classed as functional.
In assay [3] the test system is HepG2. In words: Inhibition of mitotic exit in human HepG2 cells assessed as increase in nuclear phosphohistone H3 levels incubated for 48 hrs by immunofluorescence assay. Format: functional, cell-based. The method in brief:
(§2)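 HepG2 seeded at 4×10³/well, overnight adhesion, treated 48 h. Fixed 15 min in 4% formaldehyde, permeabilized with Triton X-100, BSA-blocked, anti-phospho-histone H3 (Ser10) at 4°C overnight, fluorescent anti-rabbit secondary, DAPI counterstain. Fluorescence read relative to DMSO control; PHH3-positive cells counted in random fields as % of total. At least two experiments.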

Assay [4] deals with HepG2. Briefly: Induction of apoptosis in human HepG2 cells assessed as increase in cleaved PARP level at 30 to 100 uM incubated for 48 hrs by Western blot analysis. The assay is classed as functional, cell-based. The method in brief: (§3)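 HepG2 cells treated 48 h. Lysates in RIPA buffer with protease/phosphatase inhibitors; 25 μg protein run on SDS-PAGE, transferred to PVDF, blocked in 5% milk/TBST, primary antibodies overnight at 4°C (caspase-3, cleaved caspase-3, cleaved PARP), HRP secondary 1 h at room temperature, ECL detection; densitometry quantified.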
(Immunoblotting shows a protein as a band on a membrane.)

A further assay concerns A-375. In words: Cytotoxicity in human A375 cells assessed as reduction in cell viability incubated for 48 hrs by MTT assay. The assay is classed as functional, cell-based. Conditions: A-375, 48 h. The method in brief:
as §1

The subject of assay [5] is HepG2. In words: Induction of apoptosis in human HepG2 cells assessed as increase in cleaved caspase-3 level at 30 to 100 uM incubated for 48 hrs by Western blot analysis. Format: functional, cell-based. The method in brief:
as §3

The next assay relates to HeLa. In words: Cytotoxicity in human HeLa cells assessed as reduction in cell viability incubated for 48 hrs by MTT assay. Format: functional, cell-based. The method in brief:
as §1

The subject of assay [6] is HepG2. Briefly: Induction of apoptosis in human HepG2 cells assessed as late apoptotic cells level at 300 uM incubated for 24 hrs by Annexin V-FITC/PI staining based flow cytometry (reference value: 5.12%). The assay is classed as functional.
The next assay deals with Caov-3 cell line. Briefly: Cytotoxicity in human Caov3 cells assessed as reduction in cell viability incubated for 48 hrs by MTT assay. Format: functional, cell-based. The conditions noted are these: Caov-3, 48 h. The method in brief:
as §1

Assay [7] relates to HepG2. In words: Induction of apoptosis in human HepG2 cells assessed as early apoptotic cells level at 100 uM incubated for 24 hrs by Annexin V-FITC/PI staining based flow cytometry (reference value: 4.02%). The assay is classed as functional.
A further assay deals with OVCAR-3. In words: Cytotoxicity in human OVCAR3 cells assessed as reduction in cell viability incubated for 48 hrs by MTT assay. The assay is classed as functional, cell-based. The conditions noted are these: OVCAR-3, 48 h. The method in brief: as §1
In assay [8] the target is T1, Cell division cycle protein 20 homolog (Homo sapiens, UniProt Q12834). Briefly: Inhibition of CDC20 in human HepG2 cells assessed as increase in Bim protein levels at 100 uM incubated for 48 hrs by Western blot Analysis. The assay is classed as cell-based. The procedure, abridged:
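HepG2 lysates in RIPA buffer with protease/phosphatase inhibitors; 25 μg protein by SDS-PAGE/PVDF, blocked in 5% milk/TBST, primary antibodies overnight at 4°C (Cyclin A2, Cyclin B1, Bim, Aurora A, Skp2), HRP secondary 1 h at room temperature, ECL; bands quantified by densitometry.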

Assay [9] has as its system HepG2. In words: Induction of apoptosis in human HepG2 cells assessed as viable cells level at 100 uM incubated for 24 hrs by Annexin V-FITC/PI staining based flow cytometry (reference value: 89.38%). The assay is classed as functional.
The target of assay [10] is T1, Cell division cycle protein 20 homolog. In words: Binding affinity to CDC20 (unknown origin) by SPR analysis. The method in brief: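 Recombinant human Cdc20 (>95% pure) coupled by EDC/NHS to an acid-coupling chip; PBS pH 7.4 running buffer. Compounds injected as a gradient dilution series starting at 200 μM, 120-140 s association, 160 s dissociation. Steady-state values plotted against concentration; K_D from a one-to-one / single-site model.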

The test system of assay [11] is HepG2. Briefly: Cytotoxicity in human HepG2 cells assessed as reduction in cell viability incubated for 48 hrs by MTT assay. Format: functional, cell-based. Conditions: HepG2, 48 h. The method in brief: as §1
Assay [12] deals with HepG2. In words: Induction of apoptosis in human HepG2 cells assessed as necrotic cells level at 300 uM incubated for 24 hrs by Annexin V-FITC/PI staining based flow cytometry (reference value: 1.48%). Format: functional.
Assay [13] deals with HepG2. Briefly: Induction of apoptosis in human HepG2 cells assessed as early apoptotic cells level at 300 uM incubated for 24 hrs by Annexin V-FITC/PI staining based flow cytometry (reference value: 4.02%). The assay is classed as functional.
Another assay deals with MCF7. Briefly: Cytotoxicity in human MCF7 cells assessed as reduction in cell viability incubated for 48 hrs by MTT assay. Format: functional, cell-based. Conditions: MCF7, 48 h. The procedure, abridged:
as §1

For assay [14], the system named is HepG2. Briefly: Inhibition of mitotic exit in human HepG2 cells assessed as increase in nuclear phosphohistone H3 levels at 10 to 100 uM incubated for 48 hrs by relative to control.
Assay [15] concerns HepG2. In words: Induction of apoptosis in human HepG2 cells assessed as late apoptotic cells level at 100 uM incubated for 24 hrs by Annexin V-FITC/PI staining based flow cytometry (reference value: 5.12%). Format: functional.
Assay [16] relates to HepG2. In words: Induction of apoptosis in human HepG2 cells assessed as viable cells level at 0.3 uM incubated for 24 hrs by Annexin V-FITC/PI staining based flow cytometry (reference value: 89.38%). Format: functional.
Assay [17] addresses T2, Tubulin (Homo sapiens) (UniProt P68371+Q9H4B7+P0DPH7+P68366+Q13509+Q71U36+P04350+Q3ZCM7+P07437+P68363+Q9BQE3+Q6PEY2+Q13885+Q9BVA1+Q9BUF5). Briefly: Inhibition of tubulin polymerization in human HepG2 cells assessed as disruption of microtubule organization in cytosol at 0.3 uM incubated for 48 hrs by immunofluorescent staining. The assay is classed as cell-based. The method in brief: (§4)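 HepG2 treated 48 h (vehicle 0.1% DMSO; 0.3 μM paclitaxel reference). Fixed in formaldehyde, permeabilized with Triton X-100, BSA-blocked, anti-α-tubulin overnight at 4°C, fluorescent secondary, DAPI counterstain; imaged for microtubule network and chromosome morphology.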

Another assay deals with Tubulin (Sus scrofa) (UniProt P02554+P02550). Briefly: Inhibition of porcine brain tubulin polymerization assessed as reduction in rate and extent of tubulin assembly measured at 37 degC every 30 secs for 60 mins by fluorescence based assay.
Assay [18] deals with HepG2. In words: Induction of apoptosis in human HepG2 cells assessed as late apoptotic cells level at 0.3 uM incubated for 24 hrs by Annexin V-FITC/PI staining based flow cytometry (reference value: 5.12%). The assay is classed as functional.
The test system of assay [19] is HepG2. Briefly: Inhibition of cell invasion in human HepG2 cells assessed as retardation of cell penetration through matrigel-coated membranes at 0.3 uM incubated for 48 hrs. Format: functional, cell-based. The method in brief: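 HepG2 cells treated with compound or DMSO seeded in upper Transwell chamber in serum-free medium with Matrigel; complete medium in lower chamber. After 48 h at 37°C, 5% CO₂, invaded cells crystal-violet stained and photographed.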

The subject of assay [20] is HepG2. In words: Inhibition of cell migration in human HepG2 cells incubated for 48 hrs by wound healing assay. The assay is classed as functional, cell-based. The procedure, abridged: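 HepG2 seeded at 15×10⁴/well in triplicate overnight. Confluent monolayers scratched with a pipette tip, PBS-washed, medium with 0.3 μM compound added. Wounds photographed at 0, 24, 48, 72 h; wound area measured by image analysis. At least two separate experiments.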

Assay [21] deals with HepG2. In words: Inhibition of mitotic exit in human HepG2 cells assessed as increase in nuclear phosphohistone H3 levels at 100 uM incubated for 48 hrs by immunofluorescence assay relative to control. The assay is classed as functional. On the set-up: scale not given: the % may be the effect or the level left. The procedure, abridged: as §2
Assay [22] relates to HepG2. Briefly: Induction of apoptosis in human HepG2 cells assessed as early apoptotic cells level at 0.3 uM incubated for 24 hrs by Annexin V-FITC/PI staining based flow cytometry (reference value: 4.02%). Format: functional.
Assay [23] addresses T2, Tubulin (Homo sapiens). In words: Inhibition of tubulin polymerization in human HepG2 cells assessed as condensed chromosome formation at 0.3 uM incubated for 48 hrs by immunofluorescent staining. The assay is classed as cell-based. The procedure, abridged: as §4
Assay [24] concerns HepG2. In words: Induction of apoptosis in human HepG2 cells assessed as increase in cleaved PARP level at 0.03 to 0.3 uM incubated for 48 hrs by Western blot analysis. Format: functional, cell-based. The procedure, abridged:
as §3

For assay [25], the system named is HepG2. In words: Induction of apoptosis in human HepG2 cells assessed as increase in cleaved caspase-3 level at 0.03 to 0.3 uM incubated for 48 hrs by Western blot analysis. Format: functional, cell-based. The method in brief: as §3
Assay [26] relates to HepG2. Briefly: Induction of apoptosis in human HepG2 cells assessed as necrotic cells level at 0.3 uM incubated for 24 hrs by Annexin V-FITC/PI staining based flow cytometry (reference value: 1.48%). Format: functional.
Assay [27] concerns HepG2. In words: Inhibition of mitotic exit in human HepG2 cells assessed as increase in nuclear phosphohistone H3 levels at 0.03 to 0.3 uM incubated for 48 hrs by Western blot analysis relative to control. Format: functional, cell-based.

Active and inactive are the calls of the source. The calls are words filed in the database; no cut-off is given here. Bounds are passed on as bounds.

T1 sequence (Q12834 whole entry): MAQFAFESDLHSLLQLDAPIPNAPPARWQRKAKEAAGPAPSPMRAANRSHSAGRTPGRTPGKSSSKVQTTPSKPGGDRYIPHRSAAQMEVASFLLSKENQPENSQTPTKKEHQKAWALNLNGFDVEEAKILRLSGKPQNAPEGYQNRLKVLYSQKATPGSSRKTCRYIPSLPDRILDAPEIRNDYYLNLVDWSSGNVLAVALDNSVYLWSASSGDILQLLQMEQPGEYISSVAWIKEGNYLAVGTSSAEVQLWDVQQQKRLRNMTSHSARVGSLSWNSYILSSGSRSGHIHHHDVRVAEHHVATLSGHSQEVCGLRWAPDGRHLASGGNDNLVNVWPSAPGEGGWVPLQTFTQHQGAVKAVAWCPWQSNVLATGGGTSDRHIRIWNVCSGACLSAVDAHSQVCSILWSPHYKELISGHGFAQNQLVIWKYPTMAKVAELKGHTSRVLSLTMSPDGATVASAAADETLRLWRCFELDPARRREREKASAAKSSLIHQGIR
Tubulin (Sus scrofa), sequence (P02550 whole entry, looked up): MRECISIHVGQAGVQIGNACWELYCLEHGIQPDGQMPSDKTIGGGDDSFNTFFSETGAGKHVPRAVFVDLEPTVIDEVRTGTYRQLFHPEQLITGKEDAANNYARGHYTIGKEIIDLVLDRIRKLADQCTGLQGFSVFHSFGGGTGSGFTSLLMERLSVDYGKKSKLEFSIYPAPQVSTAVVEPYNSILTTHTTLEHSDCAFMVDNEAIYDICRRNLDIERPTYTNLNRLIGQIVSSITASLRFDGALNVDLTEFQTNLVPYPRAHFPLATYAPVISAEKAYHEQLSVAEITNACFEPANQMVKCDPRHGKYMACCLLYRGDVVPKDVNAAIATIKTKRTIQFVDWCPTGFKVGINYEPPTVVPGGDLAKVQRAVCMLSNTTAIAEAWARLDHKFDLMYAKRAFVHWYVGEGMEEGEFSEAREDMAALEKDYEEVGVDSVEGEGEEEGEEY
Tubulin (Sus scrofa), sequence (P02554 whole entry, looked up): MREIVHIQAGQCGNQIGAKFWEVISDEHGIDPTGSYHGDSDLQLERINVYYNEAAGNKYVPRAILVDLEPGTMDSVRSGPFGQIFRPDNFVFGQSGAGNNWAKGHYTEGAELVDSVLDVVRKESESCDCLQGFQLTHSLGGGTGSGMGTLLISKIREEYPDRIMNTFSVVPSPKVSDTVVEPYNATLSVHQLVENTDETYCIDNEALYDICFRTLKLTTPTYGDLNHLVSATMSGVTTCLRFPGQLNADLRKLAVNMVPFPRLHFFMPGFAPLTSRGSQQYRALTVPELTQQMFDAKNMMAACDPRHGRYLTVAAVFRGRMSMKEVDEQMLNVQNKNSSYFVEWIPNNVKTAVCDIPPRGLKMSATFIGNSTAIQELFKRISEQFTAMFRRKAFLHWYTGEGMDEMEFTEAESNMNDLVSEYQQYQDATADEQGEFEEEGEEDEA

`Cc1ncc([N+](=O)[O-])n1CCOC(=O)NC(Nc1ncccn1)C(Cl)(Cl)Cl` (stereo not drawn): the IC50 (in general, the concentration at which inhibition is half-maximal) with A549 was over 300000 nM; in the assay with A-375 it was 193000 nM; with HeLa, 221000 nM; in the assay on Caov-3 cell line, over 300000 nM; with OVCAR-3 it was over 300000 nM; with HepG2 [11] it was over 300000 nM. Also, the concentration for half-maximal inhibition (IC50) in the assay with MCF7 is over 300000 nM. Also, the Activity is 2.39% in the assay with HepG2 [1]; 6.82% with HepG2 [2]; “Dose-dependent effect” in the assay on HepG2 [3]; 30.02% in the assay on HepG2 [6]; 7.85% in the assay with HepG2 [7]; 82.91% in the assay on HepG2 [9]. In addition, the results for the Activity in the assay on HepG2 [12], in the assay on HepG2 [13] and in the assay with HepG2 [15] were 0.73%, 62.43% and 6.85%, respectively. Further, the outcome in the assay with HepG2 [4] and in the assay on HepG2 [5] was Active. The inhibition entry in [8] is “Active”. In addition, in assay [10], binding was put at a Kd of 123000 nM. In addition, in the assay on HepG2 [14], the “fold change (FC)” value came to 2.2.

In the case of `Nc1nc(F)nc2c1ncn2C(NC(=O)OCCN1CCOCC1)C(Cl)(Cl)Cl` (stereo not drawn), the Activity is 57.7% in the assay on HepG2 [16]; “Dose-dependent effect” in the assay with HepG2 [3]; 4.71% in the assay on HepG2 [18]; 10% in the assay with HepG2 [21]; 37.35% in the assay with HepG2 [22]; 0.24% in the assay on HepG2 [26]. The IC50 turned out to be 1500 nM with A549; 700 nM in the assay with A-375; 300 nM in the assay with HeLa; 1500 nM in the assay with Caov-3 cell line; 1700 nM in the assay on OVCAR-3; 600 nM in the assay with HepG2 [11]. For the same molecule, the IC50 in the assay on MCF7 is 200 nM. Moreover, the inhibition result at Tubulin (Homo sapiens) [17], with HepG2 [19] and at Tubulin (Homo sapiens) [23] was “Active” in each case. For the same molecule, the inhibition result on Tubulin (Sus scrofa) and in the assay on HepG2 [20] was “Dose-dependent effect” throughout. The outcome in the assay with HepG2 [24], in the assay with HepG2 [25] and in the assay on HepG2 [27] was Active. Also, binding in assay [10] was put at a Kd of 119000 nM.
